Compound activity as filed in PubChem.
FXIa inh = inhibitors of human coagulation factor XIa; P03951; purified FXIa, Boc-Glu-Ala-Arg-AMC fluorogenic substrate; inhibition, % at 5 µM; 220,000 tested, 0.14% active; AID 798;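 active = inhibition of at least 40%; inactive = inhibition below 40%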;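 note: fluorescence of freed AMC excited at 355 nm; 0% = enzyme without compound and 100% = no enzyme blank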
thrombin 1536 = inhibitors of human thrombin; 220,000 tested, 0.26% active; alpha-thrombin, Boc-VPR-AMC fluorogenic substrate cleavage; AID 1046; inhibition, % at 5 µM;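 active = inhibition at or above 40%; inactive = inhibition below 40%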;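 note: 0% = enzyme with no compound and 100% = wells without enzyme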
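Test system: human alpha-thrombin; medium: pH 7.5 Tris-saline with Tween 20; times: reaction at room temperature; signal: AMC fluorescence at 355 nm excitation and 460 nm emission; also added: Boc-VPR-AMC substrate, 15 µM final; dosing: one concentration per compound, 5 µM, with 0.2% DMSO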
EP2 antag = inhibitors of human EP2 prostaglandin E2 receptor | P43116 | 260,000 tested, 0.52% active | C6 glioma cells expressing human EP2, cAMP TR-FRET; cells stimulated with saturating PGE2 | inhibition, % at 25 µM | AID 1422;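 active = percent inhibition above 40 after rounding to a whole number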;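 note: rat C6 glioma host cells with rolipram phosphodiesterase inhibitor present; the protocol text gives 20 µM as final concentration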
Target sequence (P43116 whole entry, looked up): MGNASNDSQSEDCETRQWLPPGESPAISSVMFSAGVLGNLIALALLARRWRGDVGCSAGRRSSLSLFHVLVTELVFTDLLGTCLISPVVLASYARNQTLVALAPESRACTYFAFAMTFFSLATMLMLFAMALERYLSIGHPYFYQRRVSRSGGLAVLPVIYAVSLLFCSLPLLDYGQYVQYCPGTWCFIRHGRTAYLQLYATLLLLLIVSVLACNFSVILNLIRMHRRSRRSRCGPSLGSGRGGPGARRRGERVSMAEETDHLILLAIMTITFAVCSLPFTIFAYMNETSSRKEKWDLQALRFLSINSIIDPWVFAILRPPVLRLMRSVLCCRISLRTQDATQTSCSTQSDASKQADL
FXIIa inh 1536 = inhibitors of human coagulation factor XIIa; inhibition, % at 5 µM; 220,000 tested, 0.3% active; purified FXIIa, Boc-QGR-AMC fluorogenic substrate, 2 h; P00748; AID 800; in the data active = inhibition above about 40%;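 note: 0% = enzyme with no compound and 100% = blank without enzyme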
KLK5 inh = blocks human kallikrein 5 protease activity | Q9Y337 | AID 873 | 210,000 tested, 0.59% active | recombinant hK5, fluorogenic AMC substrate cleavage | inhibition, % at 5 µM;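 active = inhibition of 40% or more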;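 note: 0% = enzyme controls without compound and 100% = no-enzyme blanks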
Target sequence (Q9Y337 67-293 limits assumed): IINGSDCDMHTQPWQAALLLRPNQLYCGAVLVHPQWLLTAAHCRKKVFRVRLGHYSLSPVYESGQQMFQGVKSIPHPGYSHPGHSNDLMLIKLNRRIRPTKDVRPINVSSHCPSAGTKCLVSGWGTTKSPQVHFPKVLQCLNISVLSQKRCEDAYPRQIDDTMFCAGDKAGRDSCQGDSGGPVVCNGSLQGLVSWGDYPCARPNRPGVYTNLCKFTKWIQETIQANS
EP2 mod = EP2 receptor (human) modulation. EP2-expressing cells, cAMP HTRF FRET, PGE2 co-stimulation. induction, % at 25 µM. 260,000 tested, 0.83% active. AID 940;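 active = compounds whose cAMP rise, as percent of the full-agonist control response, exceeds 60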;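 note: rat C6 glioma line stably carrying human EP2 under a CMV promoter; the protocol text gives 20 µM as final concentration; 100% = response of wells given 1 µM PGE2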
Active calls of the source: *; x = no result shown. An excerpt weighted towards active compounds, which were near 2.1% of everything screened.

SMILES	FXIa inh	thrombin 1536	EP2 antag	FXIIa inh 1536	KLK5 inh	EP2 mod
O=C(CNCC1CCCO1)N1CCCc2ccccc21 (stereo not given)	6	15	9	9	52*	-2
CCCc1cc(-c2n[nH]c(=S)n2CC)cs1	-4	-3	17	4	-4	34
O=C(O)c1c(-c2c3ccc(=O)cc-3oc3cc(O)ccc23)cc2ccccc2c1-c1ccccc1	x	x	42*	x	x	36
O=C(CCc1ccc(O)cc1)c1c(O)cc(O)cc1O	2	4	9	13	2	-4
CCCCC[C@H](O)/C=C/[C@@H]1[C@@H](CCCCCCC(=O)O)[C@@H](O)C[C@H]1O	9	0	10	8	-7	83*
Cc1cc2cc3c(cc2nc1SCC(=O)Nc1cccc(F)c1)OCO3	x	x	17	x	x	66*
O=C(O)c1cccc(Cn2c(Cl)c(/C=N/NC(=O)c3ccc(O)cc3)sc2=O)c1	-2	-10	3	3	-3	61*
O=C(NCc1ccccc1)c1sc(=S)n2c1[nH]c(=O)c1ccccc12	16	25	9	16	43*	-46
COc1ccc(OC)c(S(=O)(=O)N2CCCC(C)C2)c1 (stereo not given)	49*	-4	14	33	-4	6
COc1cccc(CNc2nc3ccc(C)cc3n3cnnc23)c1	3	0	6	11	5	-5
Cc1ccc(CSc2ncnc3ccccc23)cc1	-1	-5	7	3	-8	40
COCCSc1nnc(NC(=O)c2ccc([N+](=O)[O-])cc2)s1	0	-4	8	10	-2	9
O=c1cc(-c2ccc(Cl)cc2)oc2ccc(Cl)cc12	x	x	4	x	x	-4
Cc1ncccc1C(=O)NC(c1ccc(F)c(F)c1)c1nccn1C (stereo not given)	x	x	x	x	x	8
CC1=CC(C)(C)n2c(O)c(N=N)c3c(C)c(C)cc1c32	-1	-6	5	1	0	76*
O=[N+]([O-])c1ccc2ncccc2c1CCc1c([N+](=O)[O-])ccc2ncccc12	x	x	53*	x	x	4
COc1ccc(-n2c(SCC(=O)Nc3cc(Cl)ccc3Cl)nnc2-c2ccncc2)cc1	x	x	6	x	x	-2
COc1cccc2sc(/N=C/N(C)C)nc12	24	22	13	46*	35	2
CN(C)CCNCC(=O)N1CCCCC1	x	x	9	x	x	18
O=C(Nc1ccccn1)c1cccc(S(=O)(=O)Nc2ccccn2)c1	x	x	8	x	x	11
COc1ccc(C(=O)N2CCC(c3ccnc4ncnn34)CC2)cc1Cn1nc(C)cc1C	x	x	x	x	x	19
CC1(C)CC(=O)C=C(NNC(=O)c2cccnc2)C1	20	21	6	29	65*	-9
Cc1cc(C)c2[nH]c(=O)c(CN(Cc3ccco3)C(=S)Nc3ccc(F)cc3)cc2c1	x	x	18	x	x	1
CCOc1ccccc1NC(=O)CSc1nnc(-c2cccc(C)c2)n1C	x	x	6	x	x	-43
COc1ccc(CN(C(=O)c2snc(C(N)=O)c2N)C(C(=O)NC(C)(C)C)c2ccco2)cc1 (stereo not given)	-9	-3	2	43*	11	9
SMILES	FXIa inh	thrombin 1536	EP2 antag	FXIIa inh 1536	KLK5 inh	EP2 mod
CCCNC(=O)c1cccc(Cn2cc(Br)c([N+](=O)[O-])n2)c1	9	11	6	39	41*	3
O=C(c1nc2ccccc2s1)C1CCN(C(=O)CCn2cnc3ccccc32)CC1	x	x	x	x	x	-67
C[C@H](CCC(=O)NN)[C@@H]1CC[C@@H]2[C@H]3CC[C@H]4C[C@@H](O)CC[C@]4(C)[C@@H]3CC[C@]21C	x	x	49*	x	x	21
CC1(C)N=C(N)N=C(N)N1c1ccccc1	5	4	13	19	-1	28
O=C(CSc1nnc(Cn2c(=O)sc3ccccc32)n1-c1ccccc1)N1CCCC1	8	1	6	16	-10	1
CC1CCCC/C1=N\NC(=S)Nc1ccccc1 (stereo not given)	-2	-5	15	6	-11	-1
O=C(NCc1ccco1)[C@@H]1C=CCN1C(=O)Nc1ccccc1Cl	x	x	x	x	x	-23
CCOC(=O)CC(=O)CSc1nc2c(C)ccc(C)c2cc1CC	x	x	14	x	x	95*
Cc1cc(=O)oc2cc(NC(=O)CC3(CC(=O)O)CCCC3)ccc12	0	-4	12	-1	52*	1
Cc1ccc(N=c2ssnc2Cl)cc1	-6	-3	134*	3	-6	-47
CCOC(=O)c1c(C)nc(-c2ccccc2)nc1NC(=O)CC	11	34	14	20	58*	-19
Nc1ccc(N=Nc2c(S(=O)(=O)O)cc3ccccc3c2S(=O)(=O)O)cc1	x	x	41*	x	x	18
CCCc1c(O)c2ccccc2n(-c2ccccc2)c1=O	0	3	9	14	-22	32
Cc1cc(N/N=C/c2ccc(O)cc2O)nc(-c2ccccc2O)n1	1	-6	80*	5	-37	-57
COc1ccc(S(=O)(=O)N2CCCCC2)cc1NC(=O)CN(C)C1CCCCC1	30	x	3	49*	19	7
CCOC(=O)c1c(NC(=O)CSc2nnc(-c3ccco3)o2)sc(C(C)=O)c1C	0	-1	15	19	0	17
O=C(Nc1ccc(Cl)cc1)Nc1nc(-c2sccc2Br)cs1	-6	-4	x	-6	5	-3
Cc1c(NC(=O)CSc2nc3ccccc3s2)c(=O)n(-c2ccccc2)n1C	0	-5	12	45*	-16	25
O=C(/C(N=Nc1cccc(C(F)(F)F)c1)=C(/O)c1cccs1)C(F)(F)F	9	0	7	6	5	-8
COc1ccc(C(=O)ON=C2C=C(C)C(=O)C(C)=C2)cc1	18	3	6	68*	9	-25
C[N+](C)(C)[C@@H](C1=CCCC1=O)c1ccccc1	x	x	52*	x	x	18
COc1ccc(-c2nnc(-c3cc(OC)c(OC)c(OC)c3)o2)cc1OC	8	4	4	15	-8	-20
Cc1ccc(NC(=O)CN2CCCCC2)c(C)c1	x	x	9	x	x	8
CCN(CC)CCN1C(=O)c2ccccc2NC1c1ccc(F)cc1 (stereo not given)	0	-3	8	4	-72	17
Cc1cc(=O)oc2cc(OCC(=O)Nc3nnc(CC(C)C)s3)ccc12	-4	-6	12	4	12	-7
